Data on two molecules can be found in ChEMBL document CHEMBL3272264, “(+)- and (-)-3-Methoxycyproheptadine. A comparative evaluation of the antiserotonin, antihistaminic, anticholinergic, and orexigenic properties with cyproheptadine” (1977).

What all share (format): functional
Assay [1] concerns Felis catus. Description: Orexigenic activity in cat assessed as food consumption at 0. 25 mg/kg, po (reference value: 114 +/- 25 to 147 +/- 42 g).
Assay [2] deals with Felis catus. Briefly: Orexigenic activity in cat assessed as food consumption at 0.25 mg/kg, po (reference value: 118 +/- 52 to 143 +/- 37 g).
In assay [3] the test system is Felis catus. Description: Orexigenic activity in cat assessed as food consumption at 0. 0312 mg/kg, po (reference value: 107 +/- 29 to 146 +/- 24 g).
The subject of assay [4] is Felis catus. Description: Orexigenic activity in cat assessed as food consumption at 0. 25 mg/kg, po (reference value: 119 +/- 39 to 155 +/- 34 g).
The test system of assay [5] is Felis catus. Briefly: Orexigenic activity in cat assessed as food consumption at 0. 0312 mg/kg, po (reference value: 126 +/- 34 to 150 +/- 52 g).
In assay [6] the test system is Felis catus. Briefly: Orexigenic activity in cat assessed as food consumption at 0.0312 mg/kg, po (reference value: 126 +/- 26 to 155 +/- 33 g).
The subject of assay [7] is Mus musculus. Description: Anticholinergic activity in po dosed CF-1 mouse assessed as dose required to increase pupil diameter to 1.5 micrometer after 1 hr. In a few lines: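 Female CF-1 mice dosed orally, five dose levels, ten mice per dose. Pupil diameter measured with an ocular micrometer 1 h after dosing. ED1.5 is the dose raising pupil diameter to 1.5 micrometer units, derived by regression of response on log dose (Finney).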

The test system of assay [8] is Cavia porcellus. Description: Antihistaminic activity against ip dosed Duncan-Harley guinea pig assessed as inhibition of histamine aerosol-induced bronchoconstriction compound administered 30 mins prior to histamine challenge. Summed up: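 Guinea pigs of either sex, 200-300 g. Compound given ip as a suspension in 1% methylcellulose. 30 min later, 3-min exposure to histamine aerosol (0.5% base) in individual chambers, then 10 min observation. Dose range 0.031-6.25 mg/kg, 3-4 levels, 5-10 animals per level. ED50 is the dose protecting 50% from bronchoconstriction death, from log-dose regression.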

For assay [9], the system named is Felis catus. Description: Orexigenic activity in cat assessed as food consumption at 0. 25 mg/kg, po (reference value: 179 +/- 31 g).
In assay [10] the test system is Rattus norvegicus. Description: Antiserotonin activity against po dosed Sprague-Dawley rat assessed as inhibition of serotonin-induced edema of right hind paw compound administered 1 hr prior to serotonin challenge. In a few lines:
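Male rats, 140-210 g, dosed orally 1 h before 5 µg serotonin (base) into the right hind paw; saline (0.05 mL) into the left paw. Feet removed and weighed 30 min later; percent inhibition of serotonin weight gain versus saline paw. Doses 0.156-80 mg/kg, 4-16 rats per dose. ED50 from log-dose regression.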

As to `COc1ccc2c(c1)C(=C1CCN(C)CC1)c1ccccc1C=C2`, the Activity in assay [1] was 134 g; in assay [2] it was 143 g; in [3], 115 g; in assay [4], 140 g; in assay [5] it was 131 g; in assay [6], 110 g.

On to `CN1CCC(=C2c3ccccc3C=Cc3ccccc32)CC1` [CYPROHEPTADINE], for which the ED in [7] amounted to 6 mg/kg. The 50% effective dose (ED50) (commonly the midpoint of the dose-response relation) stood at 0.077 mg/kg in assay [8] and 0.24 mg/kg in assay [10]. The Activity in assay [9] came out at 220 g.
